pIC50, pKi: −log10 of the molar value. Calls of active or inactive are those of the source. The rule behind the calls is not given here.
Tests used:
[1] = molecular target: T1, 14 kDa phosphohistidine phosphatase (Homo sapiens) (UniProt Q9NRX4); experiment: Competitive inhibition of PHPT1 (unknown origin) assessed as change in Km and Vmax at below 150 uM using DifMUP as substrate by Michaelis-Menten based analysis
T1 sequence (whole entry): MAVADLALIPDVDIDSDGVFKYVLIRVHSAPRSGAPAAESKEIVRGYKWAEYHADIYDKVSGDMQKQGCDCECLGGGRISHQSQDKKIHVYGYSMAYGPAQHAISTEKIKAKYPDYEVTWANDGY

[2] = molecular target: T1, 14 kDa phosphohistidine phosphatase (Homo sapiens); experiment: Reversible inhibition of PHPT1 (unknown origin) at 1 mM using DiFMUP as fluorogenic substrate preincubated for 30 mins followed by substrate addition by dialysis method
How it was run: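 Reversibility was tested by measuring PHPT1 inhibition in the fluorogenic activity assay before and after dialysis.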

[3] = molecular target: T1, 14 kDa phosphohistidine phosphatase (Homo sapiens); experiment: Mixed inhibition of PHPT1 (unknown origin) assessed as change in Km and Vmax at above 150 uM using DifMUP as substrate by Michaelis-Menten based analysis
[4] = molecular target: T2, 14 kDa phosphohistidine phosphatase (Homo sapiens, UniProt Q9NRX4); experiment: Inhibition of PHPT1 (unknown origin) using DiFMUP as fluorogenic substrate incubated for 30 mins followed by substrate addition and measured every 60 seconds for 30 mins by fluorogenic assay
T2 sequence (Q9NRX4 whole entry): T1 sequence (whole entry)

[5] = molecular target: T3, Mediator of RNA polymerase II transcription subunit 25 (Homo sapiens, UniProt Q71SY5); experiment: Inhibition of Med25 transcriptional activation in human MCF-7 cells by fluorescence polarization assay; type: cell-based; conditions: mcf7
T3 sequence (Q71SY5 whole entry): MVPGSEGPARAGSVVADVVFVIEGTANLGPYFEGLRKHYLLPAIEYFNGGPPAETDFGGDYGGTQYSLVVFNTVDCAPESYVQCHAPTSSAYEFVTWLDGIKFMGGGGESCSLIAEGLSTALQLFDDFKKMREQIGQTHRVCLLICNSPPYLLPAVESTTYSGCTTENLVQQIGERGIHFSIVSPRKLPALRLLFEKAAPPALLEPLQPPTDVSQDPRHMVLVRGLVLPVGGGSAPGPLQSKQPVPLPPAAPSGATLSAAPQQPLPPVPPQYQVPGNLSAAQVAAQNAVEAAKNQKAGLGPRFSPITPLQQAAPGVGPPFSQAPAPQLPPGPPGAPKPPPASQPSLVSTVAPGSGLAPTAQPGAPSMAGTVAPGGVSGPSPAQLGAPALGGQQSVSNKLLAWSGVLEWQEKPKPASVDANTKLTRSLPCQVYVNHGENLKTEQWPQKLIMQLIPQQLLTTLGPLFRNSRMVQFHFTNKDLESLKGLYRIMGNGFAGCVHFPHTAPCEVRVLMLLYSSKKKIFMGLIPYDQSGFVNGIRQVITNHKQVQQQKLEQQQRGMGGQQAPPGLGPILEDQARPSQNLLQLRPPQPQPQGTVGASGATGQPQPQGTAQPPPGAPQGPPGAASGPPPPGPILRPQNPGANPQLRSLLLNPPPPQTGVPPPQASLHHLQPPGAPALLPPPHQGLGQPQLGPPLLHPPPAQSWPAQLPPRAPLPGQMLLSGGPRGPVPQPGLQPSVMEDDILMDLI

[6] = molecular target: T2, 14 kDa phosphohistidine phosphatase; experiment: Inhibition of PHPT1 (unknown origin) assessed as inhibition constant measured up to 100 uM incubated up to 30 mins using DiFMUP as fluorogenic substrate by fluorogenic assay
How it was run: (§1)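 Kinetics of time-dependent PHPT1 inactivation in the fluorogenic activity assay. Observed inactivation rate constants (kobs) were plotted against inhibitor concentration to obtain kinact and KI.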

[7] = molecular target: T1, 14 kDa phosphohistidine phosphatase (Homo sapiens); experiment: Time dependent inhibition of PHPT1 (unknown origin) at 10 uM using DiFMUP as fluorogenic substrate preincubated for 15 to 120 mins followed by substrate addition and measured for 30 mins by fluorogenic assay; conditions: time 45-150 min, TDE = time-dependent effect
[8] = molecular target: T1, 14 kDa phosphohistidine phosphatase (Homo sapiens); experiment: Inhibition of PHPT1 (unknown origin) assessed as inactivation constant measured up to 100 uM incubated up to 30 mins using DiFMUP as fluorogenic substrate by fluorogenic assay; how it was run: as §1
[9] = molecular target: T1, 14 kDa phosphohistidine phosphatase (Homo sapiens); experiment: Time dependent inhibition of PHPT1 (unknown origin) at 20 uM using DiFMUP as fluorogenic substrate preincubated for 15 to 120 mins followed by substrate addition and measured for 30 mins by fluorogenic assay; conditions: time 45-150 min, TDE = time-dependent effect

Structure (SMILES) | inhibition [1] | inhibition [2] | inhibition [3] | pIC50 [4] | pIC50 [5] | pKi [6] | inhibition [7] | Kinact [8] [min⁻¹] | inhibition [9]
CC(=O)Nc1cc([As](=O)(O)O)ccc1O [ACETARSONE] | Active | Active | Active | 4.00 | – | – | – | – | –
Cc1cc(O)c(C=O)c2c1C(=O)Oc1c(C)c(O)c3c(c1O2)C(O)OC3=O (centres undefined) [NORSTICTIC ACID] | – | – | – | 5.10 | 5.64 | 4.05 | Tde | 1.7 | –
O=[N+]([O-])c1cc([As](=O)(O)O)ccc1O [ROXARSONE] | Active | – | Active | 4.10 | – | – | – | – | –
COc1cc(C)c2c(c1C=O)Oc1c(c(C)c(O)c3c1C(O)OC3=O)OC2=O (centres undefined) [STICTIC ACID] | – | – | – | 4.66 | – | – | – | – | Tde

Reference: ChEMBL document CHEMBL5120929, “Inhibitor Screen Identifies Covalent Inhibitors of the Protein Histidine Phosphatase PHPT1” (ACS Med Chem Lett, 2022)
